Data: ChEMBL document CHEMBL3407471, “Development of potent inhibitors of pyocyanin production in Pseudomonas aeruginosa” (J Med Chem, 2015)
Activity calls are given as the source filed them. Unless noted, the rule behind the calls is not given here.

Key:
Pseudomonas aeruginosa [1] = assay: Inhibition of pyocyanin production in wild-type Pseudomonas aeruginosa PA14 assessed as down regulation of mexH relative to control; format: functional
Summary of the method: (§1)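 Wild-type PA14 cultures treated with compound, and a DMSO-treated culture served as control. RNA extracted and analysed by microarray. Genes counted as changed when expression differed by more than 2-fold.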

Escherichia coli [2] = assay: Agonist activity at LasR in Escherichia coli at 100 uM
Pseudomonas aeruginosa [3] = assay: Inhibition of pyocyanin production in wild-type Pseudomonas aeruginosa PA14 assessed as down regulation of PA14_35160 relative to control; format: functional; summary of the method: as §1
Pseudomonas aeruginosa [4] = assay: Inhibition of pyocyanin production in wild-type Pseudomonas aeruginosa PA14 assessed as down regulation of katA relative to control; format: functional; summary of the method: as §1
Pseudomonas aeruginosa [5] = assay: Inhibition of pyocyanin production in wild-type Pseudomonas aeruginosa PA14 assessed as down regulation of mexG relative to control; format: functional; summary of the method: as §1
Pseudomonas aeruginosa [6] = assay: Inhibition of pyocyanin production in wild-type Pseudomonas aeruginosa PA14 assessed as down regulation of mexI relative to control; format: functional; summary of the method: as §1
Pseudomonas aeruginosa [7] = assay: Inhibition of pyocyanin production in wild-type Pseudomonas aeruginosa PA14 assessed as down regulation of PA14_16310 relative to control; format: functional; summary of the method: as §1
Pseudomonas aeruginosa [8] = assay: Antibiofilm activity against wild-type static Pseudomonas aeruginosa PA14 at 100 uM by spectrophotometry; format: functional
Pseudomonas aeruginosa [9] = assay: Inhibition of pyocyanin production in wild-type Pseudomonas aeruginosa PA14 assessed as down regulation of PA14_22320 relative to control; format: functional; summary of the method: as §1
Pseudomonas aeruginosa [10] = assay: Inhibition of pyocyanin production in wild-type Pseudomonas aeruginosa PA14 assessed as down regulation of trxB2 relative to control; format: functional; summary of the method: as §1
Pseudomonas aeruginosa [11] = assay: Inhibition of pyocyanin production in wild-type Pseudomonas aeruginosa PA14 assessed as down regulation of katB relative to control; format: functional; summary of the method: as §1
Pseudomonas aeruginosa [12] = assay: Inhibition of pyocyanin production in wild-type Pseudomonas aeruginosa PA14 assessed as down regulation of fumC relative to control; format: functional; summary of the method: as §1
Pseudomonas aeruginosa [13] = assay: Inhibition of quorum sensing activity in wild-type Pseudomonas aeruginosa PA14 assessed as inhibition of pyocyanin production by spectrophotometry relative to control; format: functional
Summary of the method: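 Pyocyanin produced by wild-type PA14, read by absorbance at 695 nm, across a range of compound levels. IC50 derived from the dose–response.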

Escherichia coli [14] = assay: Competitive binding to RhlR in Escherichia coli at 100 to 500 uM
Summary of the method: (§2)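 Competition format: compound at 100 μM and 500 μM combined with increasing amounts of the receptor's native AHL (LasR or RhlR). Receptor response compared with a DMSO control.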

Pseudomonas aeruginosa [15] = assay: Inhibition of pyocyanin production in wild-type Pseudomonas aeruginosa PA14 assessed as down regulation of PA14_03090 relative to control; format: functional; summary of the method: as §1
Pseudomonas aeruginosa [16] = assay: Inhibition of quorum sensing activity in wild-type Pseudomonas aeruginosa PA14 assessed as inhibition of pyocyanin production at 100 uM by spectrophotometry relative to control; format: functional
Summary of the method: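 Wild-type P. aeruginosa PA14 cultures exposed to compound at 100 μM. Pyocyanin read as absorbance at 695 nm. Efficacy scaled so that wild-type pyocyanin level = 0% and absorbance equal to background medium = 100%.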

Escherichia coli [17] = assay: Antagonist activity at LasR in Escherichia coli assessed as reduction of AHL-induced GFP production at 100 uM
Pseudomonas aeruginosa [18] = assay: Antimicrobial activity against wild-type Pseudomonas aeruginosa PA14; format: functional
Pseudomonas aeruginosa [19] = assay: Inhibition of pyocyanin production in wild-type Pseudomonas aeruginosa PA14 assessed as down regulation of PA14_21530 relative to control; format: functional; summary of the method: as §1
Escherichia coli [20] = assay: Antagonist activity at RhlR in Escherichia coli assessed as reduction of AHL-induced GFP production at 100 uM
Pseudomonas aeruginosa [21] = assay: Inhibition of pyocyanin production in wild-type Pseudomonas aeruginosa PA14 assessed as down regulation of ahpF relative to control; format: functional; summary of the method: as §1
Escherichia coli [22] = assay: Agonist activity at RhlR in Escherichia coli at 100 uM
Escherichia coli [23] = assay: Competitive binding to LasR in Escherichia coli at 100 to 500 uM; summary of the method: as §2
Pseudomonas aeruginosa [24] = assay: Inhibition of pyocyanin production in wild-type Pseudomonas aeruginosa PA14 assessed as down regulation of PA14_58040 relative to control; format: functional; summary of the method: as §1
Pseudomonas aeruginosa [25] = assay: Inhibition of pyocyanin production in wild-type Pseudomonas aeruginosa PA14 assessed as down regulation of opmD relative to control; format: functional; summary of the method: as §1
Pseudomonas aeruginosa [26] = assay: Inhibition of pyocyanin production in wild-type Pseudomonas aeruginosa PA14 assessed as down regulation of PA14_51830 relative to control; format: functional; summary of the method: as §1
[27] = Effect on pyocyanin oxidation state in cell free culture fluid up to 17 hrs by spectrophotometry; format: ADME
Summary of the method: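 Cell-free culture fluids already containing pyocyanin incubated with compound, to test for a change in pyocyanin oxidation state independent of its production.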

With `O=C(CCCCCOc1cccc(Br)c1)Nc1ccnc(C(F)(F)F)c1` the “fold change (FC)” value (Pseudomonas aeruginosa [1]) was 2.93, the Activity (Escherichia coli [2]) was “inactive” and the “fold change (FC)” value (Pseudomonas aeruginosa [3]) was 4.93. For the same compound, the “fold change (FC)” value (Pseudomonas aeruginosa [4]) was 20.8, the “fold change (FC)” value (Pseudomonas aeruginosa [5]) was 2.68 and the “fold change (FC)” value (Pseudomonas aeruginosa [6]) was 2.84. The “fold change (FC)” value (Pseudomonas aeruginosa [7]) was 3.27, the Activity (Pseudomonas aeruginosa [8]) was “inactive” and the “fold change (FC)” value (Pseudomonas aeruginosa [9]) was 35.99. For the same compound, the “fold change (FC)” value (Pseudomonas aeruginosa [10]) was 27.79, the “fold change (FC)” value (Pseudomonas aeruginosa [11]) was 4.15 and the “fold change (FC)” value (Pseudomonas aeruginosa [12]) was 2.71. The IC50 (Pseudomonas aeruginosa [13]) was 2.7 µM, the Activity (Escherichia coli [14]) was “inactive” and the “fold change (FC)” value (Pseudomonas aeruginosa [15]) was 14.35. For the same compound, the Efficacy (Pseudomonas aeruginosa [16]) was 99%, the Activity (Escherichia coli [17]) was “inactive” and the Activity (Pseudomonas aeruginosa [18]) was “inactive”. For the same compound, the “fold change (FC)” value (Pseudomonas aeruginosa [19]) was 44.39, the Activity (Escherichia coli [20]) was “inactive” and the “fold change (FC)” value (Pseudomonas aeruginosa [21]) was 33.03. For the same compound, the Activity (Escherichia coli [22]) was “inactive”, the Activity (Escherichia coli [23]) was “inactive” and the “fold change (FC)” value (Pseudomonas aeruginosa [24]) was 5.67. The “fold change (FC)” value (Pseudomonas aeruginosa [25]) was 2.5 and the “fold change (FC)” value (Pseudomonas aeruginosa [26]) was 5.6.

In the case of `O=C(CCCCCOc1cccc(F)c1)Nc1ccnc(C(F)(F)F)c1`, the Activity (Escherichia coli [2]) is reported as “inactive”, the IC50 (Pseudomonas aeruginosa [13]) is reported as 6.3 µM and the Efficacy (Pseudomonas aeruginosa [16]) is reported as 103%. For the same compound, the Activity (Escherichia coli [17]) was “inactive”, the Activity (Pseudomonas aeruginosa [18]) was “inactive” and the Activity (Escherichia coli [20]) was “inactive”. For the same compound, the Activity (Escherichia coli [22]) was “inactive”.

In the case of `CCCCCCCCCCCC(=O)Nc1ccnc(F)c1`, the Activity (Escherichia coli [2]) is reported as “inactive”, the IC50 (Pseudomonas aeruginosa [13]) is reported as 4.4 µM and the Efficacy (Pseudomonas aeruginosa [16]) is reported as 70%. For the same compound, the Activity (Escherichia coli [17]) was “inactive”, the Activity (Pseudomonas aeruginosa [18]) was “inactive” and the Activity (Escherichia coli [20]) was “inactive”. The Activity (Escherichia coli [22]) was “inactive”.

With `CCCCCCCCCC(=O)CC(=O)Nc1ccncc1` the Activity (Escherichia coli [2]) was “inactive”, the IC50 (Pseudomonas aeruginosa [13]) was 0.16 µM and the Efficacy (Pseudomonas aeruginosa [16]) was 63%. For the same compound, the Activity (Escherichia coli [17]) was “inactive”, the Activity (Pseudomonas aeruginosa [18]) was “inactive” and the Activity (Escherichia coli [20]) was “inactive”. The Stability [27] was “Stable” and the Activity (Escherichia coli [22]) was “inactive”.

In the case of `O=C(CCCCCOc1c(F)c(F)c(F)c(F)c1F)Nc1ccnc(C(F)(F)F)c1`, the Efficacy (Pseudomonas aeruginosa [16]) is reported as 21% and the Activity (Pseudomonas aeruginosa [18]) is reported as “inactive”.

In the case of `Cc1cc(NC(=O)CCCCCOc2cccc(Br)c2)ccn1`, the Efficacy (Pseudomonas aeruginosa [16]) is reported as 80% and the Activity (Pseudomonas aeruginosa [18]) is reported as “inactive”.

For `CCCCCCCCCCCC(=O)Nc1ccncn1`, the Efficacy (Pseudomonas aeruginosa [16]) was 55% and the Activity (Pseudomonas aeruginosa [18]) was “inactive”.

In the case of `O=C(CCCCCOc1ccc(F)cc1)Nc1ccnc(C(F)(F)F)c1`, the Efficacy (Pseudomonas aeruginosa [16]) is reported as 54% and the Activity (Pseudomonas aeruginosa [18]) is reported as “inactive”.

In the case of `O=C(CCCCCOc1cccc([N+](=O)[O-])c1)Nc1ccnc(C(F)(F)F)c1`, the Efficacy (Pseudomonas aeruginosa [16]) is reported as 39% and the Activity (Pseudomonas aeruginosa [18]) is reported as “inactive”.

In the case of `CCCCCCCCCC(=O)CC(=O)Nc1ccc2c(c1)c1ccccc1n2CC`, the Efficacy (Pseudomonas aeruginosa [16]) is reported as 9.3% and the Activity (Pseudomonas aeruginosa [18]) is reported as “inactive”.

In the case of `CCCCCCCCCCCC(=O)Nc1ccnc(OC)c1`, the Efficacy (Pseudomonas aeruginosa [16]) is reported as -5.1% and the Activity (Pseudomonas aeruginosa [18]) is reported as “inactive”.

In the case of `CCCCCCCCCC(=O)CC(=O)Nc1cnccn1`, the Efficacy (Pseudomonas aeruginosa [16]) is reported as 21% and the Activity (Pseudomonas aeruginosa [18]) is reported as “inactive”.

For `O=C(CCCOc1cccc(Br)c1)Nc1ccncc1`, the Efficacy (Pseudomonas aeruginosa [16]) was 21% and the Activity (Pseudomonas aeruginosa [18]) was “inactive”.

With `CCCCCCCCCCCC(=O)Nc1cccnc1` the Efficacy (Pseudomonas aeruginosa [16]) was 34% and the Activity (Pseudomonas aeruginosa [18]) was “inactive”.
